Activity calls are given as the source filed them.
Experiments:
[1] = tested on: Escherichia coli; assay: Antibacterial activity against drug-resistant NDM1 producing Escherichia coli clinical isolate Ecl-14-59 after 16 to 20 hrs by broth microdilution method; assay type: functional
Method in brief: (§1)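 CLSI broth microdilution in Mueller-Hinton broth. A 4-6 h culture was diluted to about 10⁶ CFU/mL and mixed 1:1 with compound dilutions prepared at 256 to 0.5 µg/mL from aqueous stocks. Plates were incubated at 37 °C for 16-20 h and read visually for MIC. Each concentration was run in duplicate, and the experiment was repeated at least twice. Vancomycin and meropenem were comparators.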

[2] = tested on: Klebsiella pneumoniae; assay: Antibacterial activity against drug-resistant carbapenemase producing Klebsiella pneumoniae clinical isolate KP-13-55 after 16 to 20 hrs by broth microdilution method; assay type: functional; method in brief: as §1
[3] = tested on: Klebsiella pneumoniae; assay: Antibacterial activity against drug-resistant carbapenemase producing Klebsiella pneumoniae clinical isolate KP-14-45 after 16 to 20 hrs by broth microdilution method; assay type: functional; method in brief: as §1
[4] = tested on: Klebsiella pneumoniae; assay: Antibacterial activity against drug-resistant carbapenemase producing Klebsiella pneumoniae clinical isolate KP-14-3 after 16 to 20 hrs by broth microdilution method; assay type: functional; method in brief: as §1
[5] = tested on: Escherichia coli; assay: Antibacterial activity against drug-resistant NDM1 producing Escherichia coli clinical isolate SM-15-84 after 16 to 20 hrs by broth microdilution method; assay type: functional; method in brief: as §1
[6] = tested on: Klebsiella pneumoniae; assay: Antibacterial activity against drug-resistant carbapenemase producing Klebsiella pneumoniae clinical isolate KP-13-54 after 16 to 20 hrs by broth microdilution method; assay type: functional; method in brief: as §1
[7] = tested on: Escherichia coli; assay: Antibacterial activity against drug-resistant NDM1 producing Escherichia coli clinical isolate Ecl-14-58 after 16 to 20 hrs by broth microdilution method; assay type: functional; method in brief: as §1
[8] = tested on: Staphylococcus aureus; assay: Antibacterial activity against methicillin-resistant Staphylococcus aureus clinical isolate 1104060 after 16 to 20 hrs by broth microdilution method; assay type: functional; method in brief: as §1
[9] = tested on: Escherichia coli; assay: Antibacterial activity against drug-resistant NDM1 producing Escherichia coli clinical isolate EC-13-49 after 16 to 20 hrs by broth microdilution method; assay type: functional; method in brief: as §1
[10] = tested on: Escherichia coli; assay: Antibacterial activity against drug-resistant NDM1 producing Escherichia coli clinical isolate Ecl-14-56 after 16 to 20 hrs by broth microdilution method; assay type: functional; method in brief: as §1
[11] = tested on: Staphylococcus aureus; assay: Antibacterial activity against methicillin-resistant Staphylococcus aureus clinical isolate 1105183 cono7 after 16 to 20 hrs by broth microdilution method; assay type: functional; method in brief: as §1
[12] = Hemolytic activity in sheep RBC after 1 hr; assay type: ADME, cell-based, Ovis aries, Erythrocyte; settings: sheep red blood cells (erythrocytes)
Method in brief: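 Sheep red blood cells (150 µL suspension) mixed with 50 µL of compound dilutions (5120-10 µg/mL), 1 h at 37 °C, then centrifuged. Supernatant read at 540 nm. Percent hemolysis calculated relative to RBC-only control (0%) and 0.1% Triton X-100 (100%).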

[13] = tested on: Escherichia coli; assay: Antibacterial activity against drug-resistant NDM1 producing Escherichia coli clinical isolate KP-13-58 after 16 to 20 hrs by broth microdilution method; assay type: functional; method in brief: as §1
[14] = tested on: Escherichia coli; assay: Antibacterial activity against drug-resistant NDM1 producing Escherichia coli clinical isolate CF-13-61 after 16 to 20 hrs by broth microdilution method; assay type: functional; method in brief: as §1
[15] = tested on: Staphylococcus aureus; assay: Antibacterial activity against methicillin-resistant Staphylococcus aureus clinical isolate 0906202 after 16 to 20 hrs by broth microdilution method; assay type: functional; method in brief: as §1
[16] = tested on: Escherichia coli; assay: Antibacterial activity against drug-resistant NDM1 producing Escherichia coli clinical isolate 1460 after 16 to 20 hrs by broth microdilution method; assay type: functional; method in brief: as §1
[17] = tested on: Escherichia coli; assay: Antibacterial activity against drug-resistant NDM1 producing Escherichia coli clinical isolate Ecl-13-62 after 16 to 20 hrs by broth microdilution method; assay type: functional; method in brief: as §1
[18] = tested on: Escherichia coli; assay: Induction of cytoplasmic membrane depolarization in Escherichia coli ATCC 25922 at 10 to 20 ug/ml measured every 2 mins for 12 mins by DiSC35 dye-based fluorescence assay; assay type: functional, organism-based
Method in brief: (§2)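 Mid-log cells (~10⁸ CFU/mL) were suspended in PBS (S. aureus) or HEPES/glucose/KCl with EDTA (E. coli). They were preloaded with DiSC3(5) for 30 min (S. aureus) or 40 min (E. coli), and baseline fluorescence was read for 8 min. Compound was added to 20 µg/mL final, and fluorescence (ex 622/em 670 nm) was read every 2 min for 12 min. Water served as control.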

[19] = tested on: Klebsiella pneumoniae; assay: Antibacterial activity against drug-resistant carbapenemase producing Klebsiella pneumoniae clinical isolate KP-14-1 after 16 to 20 hrs by broth microdilution method; assay type: functional; method in brief: as §1
[20] = tested on: Klebsiella pneumoniae; assay: Antibacterial activity against drug-resistant carbapenemase producing Klebsiella pneumoniae clinical isolate KP-14-8 after 16 to 20 hrs by broth microdilution method; assay type: functional; method in brief: as §1
[21] = tested on: Escherichia coli; assay: Antibacterial activity against drug-resistant NDM1 producing Escherichia coli clinical isolate EC-14-54 after 16 to 20 hrs by broth microdilution method; assay type: functional; method in brief: as §1
[22] = tested on: Staphylococcus aureus; assay: Induction of cytoplasmic membrane depolarization in Staphylococcus aureus ATCC 29213 at 10 to 20 ug/ml measured every 2 mins for 12 mins by DiSC35 dye-based fluorescence assay; assay type: functional, organism-based; method in brief: as §2
[23] = tested on: Staphylococcus aureus; assay: Antibacterial activity against methicillin-resistant Staphylococcus aureus clinical isolate 1208143 after 16 to 20 hrs by broth microdilution method; assay type: functional; method in brief: as §1
[24] = tested on: Staphylococcus aureus; assay: Antibacterial activity against methicillin-resistant Staphylococcus aureus clinical isolate 20131012632sau after 16 to 20 hrs by broth microdilution method; assay type: functional; method in brief: as §1
[25] = tested on: Staphylococcus aureus; assay: Antibacterial activity against methicillin-resistant Staphylococcus aureus clinical isolate 0831010 after 16 to 20 hrs by broth microdilution method; assay type: functional; method in brief: as §1
[26] = tested on: Klebsiella pneumoniae; assay: Antibacterial activity against drug-resistant carbapenemase producing Klebsiella pneumoniae clinical isolate EC-13-23 after 16 to 20 hrs by broth microdilution method; assay type: functional; method in brief: as §1
[27] = tested on: Staphylococcus aureus; assay: Antibacterial activity against methicillin-resistant Staphylococcus aureus clinical isolate 1-may after 16 to 20 hrs by broth microdilution method; assay type: functional; method in brief: as §1
[28] = tested on: Klebsiella pneumoniae; assay: Antibacterial activity against drug-resistant carbapenemase producing Klebsiella pneumoniae clinical isolate KP-13-45 after 16 to 20 hrs by broth microdilution method; assay type: functional; method in brief: as §1
[29] = tested on: Staphylococcus aureus; assay: Antibacterial activity against Staphylococcus aureus ATCC 29213 after 16 to 20 hrs by broth microdilution method; assay type: functional
Method in brief: (§3)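 Broth microdilution per CLSI. Bacteria grown 4-6 h (about 10⁸ CFU/mL), then diluted to about 10⁶ CFU/mL. Medium: Mueller-Hinton broth, except Luria-Bertani broth for E. coli. Compounds in sterile water, twofold series 256-0.5 µg/mL, mixed 1:1 with inoculum, 37 °C for 16-20 h. MIC is the lowest concentration without visible growth. Duplicate wells; experiment repeated at least twice.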

[30] = tested on: Klebsiella pneumoniae; assay: Antibacterial activity against drug-resistant carbapenemase producing Klebsiella pneumoniae clinical isolate KP-14-4 after 16 to 20 hrs by broth microdilution method; assay type: functional; method in brief: as §1
[31] = tested on: Klebsiella pneumoniae; assay: Antibacterial activity against drug-resistant carbapenemase producing Klebsiella pneumoniae clinical isolate KP-14-2 after 16 to 20 hrs by broth microdilution method; assay type: functional; method in brief: as §1
[32] = tested on: Staphylococcus aureus; assay: Induction of inner membrane permeabilization in Staphylococcus aureus ATCC 29213 at 10 to 20 ug/ml measured every 2 mins for 12 mins by propidium iodide staining-based fluorescence assay; assay type: functional, organism-based
Method in brief: (§4)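 Mid-log cells (~10⁸ CFU/mL) were suspended in PBS (S. aureus) or HEPES/glucose/KCl (E. coli). They were preincubated with propidium iodide for 30 min (S. aureus) or 40 min (E. coli), and baseline fluorescence was read for 8 min. Compound was added to 20 µg/mL final, and fluorescence (ex 535/em 617 nm) was read every 2 min for 12 min.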

[33] = tested on: Escherichia coli; assay: Antibacterial activity against Escherichia coli ATCC 25922 after 16 to 20 hrs by broth microdilution method; assay type: functional; method in brief: as §3
[34] = tested on: Escherichia coli; assay: Antibacterial activity against drug-resistant NDM1 producing Escherichia coli clinical isolate EA-14-61 after 16 to 20 hrs by broth microdilution method; assay type: functional; method in brief: as §1
[35] = tested on: Escherichia coli; assay: Induction of inner membrane permeabilization in Escherichia coli ATCC 25922 at 10 to 20 ug/ml measured every 2 mins for 12 mins by propidium iodide staining-based fluorescence assay; assay type: functional, organism-based; method in brief: as §4
[36] = tested on: Staphylococcus aureus; assay: Antibacterial activity against methicillin-resistant Staphylococcus aureus clinical isolate 1207007 after 16 to 20 hrs by broth microdilution method; assay type: functional; method in brief: as §1
[37] = tested on: Salmonella enterica; assay: Antibacterial activity against Salmonella enterica ATCC 13076 after 16 to 20 hrs by broth microdilution method; assay type: functional; method in brief: as §3
[38] = tested on: Enterococcus faecalis; assay: Antibacterial activity against Enterococcus faecalis ATCC 29212 after 16 to 20 hrs by broth microdilution method; assay type: functional; method in brief: as §3
[39] = tested on: Klebsiella pneumoniae; assay: Antibacterial activity against drug-resistant carbapenemase producing Klebsiella pneumoniae clinical isolate KP-14-5 after 16 to 20 hrs by broth microdilution method; assay type: functional; method in brief: as §1
[40] = tested on: Klebsiella pneumoniae; assay: Antibacterial activity against drug-resistant carbapenemase producing Klebsiella pneumoniae clinical isolate KP-14-18 after 16 to 20 hrs by broth microdilution method; assay type: functional; method in brief: as §1
[41] = tested on: Escherichia coli; assay: Antibacterial activity against drug-resistant NDM1 producing Escherichia coli clinical isolate CF-15-61 after 16 to 20 hrs by broth microdilution method; assay type: functional; method in brief: as §1
[42] = tested on: Staphylococcus aureus; assay: Antibacterial activity against methicillin-resistant Staphylococcus aureus clinical isolate 20130911034sau after 16 to 20 hrs by broth microdilution method; assay type: functional; method in brief: as §1
[43] = tested on: Escherichia coli; assay: Ratio of MIC for Escherichia coli ATCC 25922 after 20 passages to MIC for Escherichia coli ATCC 25922 before 20 passages; assay type: functional, organism-based
Method in brief: (§5)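 The MIC was first measured by broth microdilution. Cells grown at MIC/2 were then carried into a fresh MIC assay after each 24 h, repeated over 20 serial passages. Norfloxacin (S. aureus) and colistin (E. coli) served as control antibiotics. Resistance was defined as a >4-fold rise over the original MIC.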

[44] = tested on: Staphylococcus aureus; assay: Ratio of MIC for Staphylococcus aureus ATCC 29213 after 20 passages to MIC for Staphylococcus aureus ATCC 29213 before 20 passages; assay type: functional; method in brief: as §5

CCCCCCCC[N+](C)(C)CC(=O)Nc1ccc(C(=O)/C=C/c2ccc(OC)cc2)cc1.[Cl-]
active: Activity [18] | Activity [22] | Activity [32] | Activity [35]
8 µg/mL: MIC [1] | MIC [4] | MIC [6] | MIC [7] | MIC [8] | MIC [10] | MIC [16] | MIC [17] | MIC [19] | MIC [20] | MIC [26] | MIC [28] | MIC [34] | MIC [39] | MIC [41]
16 µg/mL: MIC [2] | MIC [3] | MIC [5] | MIC [40]
124 µg/mL: HC50 at 1 h [12]
2 µg/mL: MIC [31] | MIC [38]
4 µg/mL: MIC [9] | MIC [21] | MIC [24] | MIC [30] | MIC [33] | MIC [37]
1 µg/mL: MIC [11] | MIC [13] | MIC [15] | MIC [23] | MIC [27] | MIC [29] | MIC [42]
32 µg/mL: MIC [14]
0.5 µg/mL: MIC [25] | MIC [36]

COLISTIN
32: Ratio [43]

CCn1cc(C(=O)O)c(=O)c2cc(F)c(N3CCNCC3)cc21 [NORFLOXACIN]
256: Ratio [44]

— ChEMBL document CHEMBL4138242, “Synthesis and antibacterial evaluation of novel cationic chalcone derivatives possessing broad spectrum antibacterial activity” (Eur J Med Chem, 2018)
